# Measured values of several laboratories.
# Compare with care: the assays were run in different laboratories.
# Cell line: A549
# Effect on: cell growth or viability
Compound,method,time,IC50
CCCn1cnc2ccc(-c3ccc(NC(=O)CC(C)CC)nc3)cc2c1=O (stereo not shown),CCK-8,72 h,1.49 µM
CC(C)NC(=O)Nc1nc2cc(-c3ccc4ncn(Cc5ccccc5)c(=O)c4c3)ccc2s1,MTT,72 h,> 20 µM
COc1cc([C@@H]2c3cc4c(cc3[C@@H](O[C@@H]3O[C@@H]5CO[C@@H](C)O[C@H]5[C@H](O)[C@H]3O)[C@H]3COC(=O)[C@H]23)OCO4)cc(OC)c1O,MTT,48 h,14.3 µM
CCCCn1cnc2ccc(-c3ccc(NC(C)=O)nc3)cc2c1=O,CCK-8,72 h,> 10 µM
Cc1cc(C)cc(NC(=O)Nc2nc3cc(-c4ccc5ncn(Cc6ccccc6)c(=O)c5c4)ccc3s2)c1,MTT,72 h,> 20 µM
CC(C)[C@@H]1NC(=O)[C@@H](CCCNC(=N)N)NC(=O)[C@H](C)NC(=O)[C@@H](CCCN)NC(=O)[C@H](Cc2ccccc2)NC(=O)[C@@H](Cc2ccccc2)NC1=O,ATP luminescence,72 h,> 100 µM
CCCc1cc2cc(-n3nc(C)c4c3CC(C)(C)CC4=O)cc(N3CCC(O)CC3)c2c(=O)[nH]1,MTS,,7.38 µM
CCCCn1cnc2ccc(-c3ccc(NC(=O)Nc4ccc(CC)cc4)nc3)cc2c1=O,CCK-8,72 h,> 10 µM
CN1CCC(NC2CCc3[nH]c4c(C(N)=O)ccc(-c5ccccc5Cl)c4c3C2)CC1 (stereo not shown),,96 h,0.0301 µM
O=C(Nc1ccc(-c2ccc3ncn(Cc4ccccc4)c(=O)c3c2)cn1)C1CCCC1,CCK-8,72 h,> 10 µM
CC(=O)O[C@@]12CO[C@@H]1C[C@H](O)[C@@]1(C)C(=O)[C@H](O)C3=C(C)[C@@H](OC(=O)[C@H](O)[C@@H](NC(=O)OC(C)(C)C)c4ccccc4)C[C@@](O)([C@@H](OC(=O)c4ccccc4)[C@H]21)C3(C)C,MTT,24 h,> 60 µg/mL
COc1cc([C@@H]2c3cc4c(cc3[C@@H](O[C@@H]3O[C@@H]5CO[C@@H](C)O[C@H]5[C@H](O)[C@H]3O)[C@H]3COC(=O)[C@H]23)OCO4)cc(OC)c1O,SRB,72 h,0.3 µM
O=c1[nH]cc(F)c(=O)[nH]1,MTT,48 h,42.5 µM
CCCCC(=O)Nc1ccc(-c2ccc3ncn(CCF)c(=O)c3c2)cn1,CCK-8,72 h,> 10 µM
O=C(Nc1ccc(F)cc1)Nc1nc2cc(-c3ccc4ncn(CCN5CCOCC5)c(=O)c4c3)ccc2s1,MTT,72 h,2.51 µM
[NH2][Pt]([NH2])([Cl])[Cl],MTT,48 h,27.2 µM
CCCCn1cnc2ccc(-c3ccc(NC(=O)NCC)nc3)cc2c1=O,CCK-8,72 h,> 10 µM
C/C(=N\c1nc(N)nc(/N=C(\C)c2c(O)c3ccccc3oc2=O)n1)c1c(O)c2ccccc2oc1=O,MTT,48 h,5.58 µM
Cc1ccc(NC(=O)Nc2nc3cc(-c4ccc5ncn(Cc6ccccc6)c(=O)c5c4)ccc3s2)cc1,MTT,72 h,7.61 µM
C(=N\Nc1cc(N/N=C/c2cccc3cccnc23)ncn1)/c1cccc2cccnc12,MTT,48 h,14.8 µM
O=C(Nc1ccc(F)cc1)Nc1nc2cc(-c3ccc4ncn(Cc5ccccc5)c(=O)c4c3)ccc2s1,MTT,72 h,2.83 µM
CCCNC(=S)N/N=C/c1cccc2cc3ccccc3nc12,MTT,48 h,> 50 µM
CC(C)CCn1cnc2ccc(-c3ccc4sc(NC(=O)Nc5ccc(F)cc5)nc4c3)cc2c1=O,MTT,72 h,2.39 µM
CNC(=O)c1cc(Oc2ccc(NC(=O)Nc3ccc(Cl)c(C(F)(F)F)c3)cc2)ccn1,MTT,24 h,2.92 µM
O=C(O)c1ccc(NCc2ccc(Br)cc2)cc1,resazurin,72 h,> 100 µM
COC(=O)c1cc(C(C)=NNc2nc(-c3ccc(C)cc3)cs2)ccc1O,MTT,96 h,9.61 µM
CCCn1cnc2ccc(-c3ccc(N4CCCCCCC4=O)nc3)cc2c1=O,CCK-8,72 h,> 10 µM
CN(C)C(=O)Nc1nc2ccc(Br)cc2c(=O)n1-c1ccccc1,MTT,48 h,31.1 µM
CSc1ccc(CNc2ccc(C(=O)O)cc2)cc1,resazurin,72 h,> 100 µM
COc1ccc(NC(=S)N/N=C/c2ccc(N3CCC(O)CC3)cc2)cc1,MTT,24 h,5.2 µM
O=C(Cn1cc(COc2ncnc3[nH]cnc23)nn1)Nc1ccc(O)cc1,MTT,,26 µM
O=C(NO)Nc1nc2c(Cl)cc(Cl)cc2c(=O)n1-c1ccccc1,MTT,48 h,45.1 µM
NS(=O)(=O)c1ccc(-n2nc(C(=O)NN3C(=O)CCC3=O)cc2-c2ccccc2)cc1,fluorescence,48 h,24 µM
COc1ccccc1CNc1ccc(C(=O)O)cc1,resazurin,72 h,> 100 µM
CC(C)[C@@H]1NC(=O)[C@@H](Cc2c[nH]cn2)NC(=O)[C@H]([C@@H](C)O)NC(=O)[C@@H](CCCN)NC(=O)[C@H](Cc2ccccc2)NC(=O)[C@@H](Cc2ccccc2)NC1=O,ATP luminescence,,55.8 µM
OC1CCN(c2ccc(/C=N/NC(=S)NCc3ccc(Cl)cc3)cc2)CC1,MTT,24 h,1.46 µM
O=C(Nc1ccc(-c2ccc3ncn(Cc4ccccc4)c(=O)c3c2)cn1)C1CC1,CCK-8,72 h,> 10 µM
O=C(C=Cc1ccc(OCCCCOc2ccc(C=CC(=O)c3cccs3)cc2)cc1)c1cccs1,MTT,48 h,232 µM
COc1cccc2c1C(=O)c1c(O)c3c(c(O)c1C2=O)C[C@@](O)(C(=O)CO)C[C@@H]3O[C@H]1C[C@H](N)[C@H](O)[C@H](C)O1,MTT,48 h,5.95 µM
CC(=O)O[C@H]1C(=O)[C@@]2(C)[C@H]([C@H](OC(=O)c3ccccc3)[C@]3(O)C[C@H](OC(=O)[C@H](O)[C@@H](NC(=O)c4ccccc4)c4ccccc4)C(C)=C1C3(C)C)[C@]1(OC(C)=O)CO[C@@H]1C[C@@H]2O,MTT,72 h,0.64 µM
NS(=O)(=O)c1ccc(-n2nc(-c3nnc(CCl)o3)cc2-c2ccccc2)cc1,fluorescence,48 h,22.3 µM
O=C(O)c1ccc(NCc2ccc([N+](=O)[O-])cc2)cc1,resazurin,72 h,> 100 µM
C/C(=N\CCNCCNCC/N=C(\C)c1c(O)c2ccccc2oc1=O)c1c(O)c2ccccc2oc1=O,MTT,48 h,6.66 µM
NNc1nc2ccc(Br)cc2c(=O)n1-c1ccc(F)cc1,MTT,48 h,63.9 µM
COc1cc(C=NNC(=O)c2cc(-c3ccccc3)n(-c3ccc(S(N)(=O)=O)cc3)n2)cc(OC)c1OC,fluorescence,48 h,18.8 µM
O=[N+]([O-])c1ccc(NC(=S)N/N=C/c2cccc3cc4ccccc4nc23)cc1,MTT,48 h,> 50 µM
CC(=O)Nc1nc2cc(-c3ccc4ncn(Cc5ccccc5)c(=O)c4c3)ccc2s1,MTT,72 h,> 20 µM
COc1ccc(CNc2ccc(C(=O)O)cc2)cc1OC,resazurin,72 h,> 100 µM
NNc1nc2c(Cl)cc(Cl)cc2c(=O)n1-c1ccccc1,MTT,48 h,> 200 µM
C(=N\Nc1cc(N/N=C/c2cccc3cccnc23)nc(-c2ccccc2)n1)/c1cccc2cccnc12,MTT,48 h,12.6 µM
Cc1cc(NS(=O)(=O)c2ccc(NC(=O)/C(C#N)=C/c3cccnc3)cc2)no1,MTT,48 h,> 200 µM
C/C(=N/NC(=O)c1cn(-c2ccccc2)nc1-c1ccc(Br)cc1)c1c(O)cc(C)oc1=O,MTT,48 h,140 µM
